Assay results reported in ChEMBL document CHEMBL4229344 (Eur J Med Chem, 2018).

How the values were obtained:
[1] = biological target: Phosphatidylinositol 5-phosphate 4-kinase type-2 beta (Homo sapiens) (UniProt P78356); experiment: Binding affinity to wild-type human full length PIP5K2B (M1 to T416 residues) expressed in bacterial expression system assessed as residual binding level at 1 uM by Kinomescan method relative to control
Procedure, shortened: (§1)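 KINOMEscan competition binding against 468 purified kinases/mutants, test compound at 1 µM; residual binding relative to control.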

[2] = biological target: Serine/threonine-protein kinase PAK 4 (Homo sapiens) (UniProt O96013); experiment: Binding affinity to wild-type human partial length PAK4 (Q144 to R438 residues) expressed in bacterial expression system assessed as residual binding level at 1 uM by Kinomescan method relative to control
[3] = biological target: Myosin light chain kinase, smooth muscle (Homo sapiens) (UniProt Q15746); experiment: Binding affinity to wild-type human full length MYLK (M854 to E1845 residues) expressed in mammalian expression system assessed as residual binding level at 1 uM by Kinomescan method relative to control
Procedure, shortened: (§2)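 Single-concentration KINOMEscan (DiscoverX) binding screen at 1 μM against a panel of 468 purified kinases and mutants. The read-out is binding relative to control.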

NCI-H1703 = experiment: Antiproliferative activity against human NCI-H1703 cells after 72 hrs by CellTiter-Glo or CCK-8 assay; format: functional; details: NCI-H1703, 72 h
Procedure, shortened: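 Cells in RPMI 1640 with 10% FBS at 37 °C, 5% CO2, seeded at 1–3 × 10^4 cells/mL with serial compound dilutions for 72 h. Viability read by CellTiter-Glo luminescence or CCK-8 absorbance (450/655 nm), normalized to DMSO control.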

[4] = biological target: Mitogen-activated protein kinase kinase kinase kinase 5 (Homo sapiens) (UniProt Q9Y4K4); experiment: Binding affinity to wild-type human partial length MAP4K5 (M1 to P297 residues) expressed in bacterial expression system assessed as residual binding level at 1 uM by Kinomescan method relative to control
Mitogen-activated protein kinase kinase kinase kinase 5 (Homo sapiens), sequence (Q9Y4K4 whole entry, looked up, the tested form may be a part): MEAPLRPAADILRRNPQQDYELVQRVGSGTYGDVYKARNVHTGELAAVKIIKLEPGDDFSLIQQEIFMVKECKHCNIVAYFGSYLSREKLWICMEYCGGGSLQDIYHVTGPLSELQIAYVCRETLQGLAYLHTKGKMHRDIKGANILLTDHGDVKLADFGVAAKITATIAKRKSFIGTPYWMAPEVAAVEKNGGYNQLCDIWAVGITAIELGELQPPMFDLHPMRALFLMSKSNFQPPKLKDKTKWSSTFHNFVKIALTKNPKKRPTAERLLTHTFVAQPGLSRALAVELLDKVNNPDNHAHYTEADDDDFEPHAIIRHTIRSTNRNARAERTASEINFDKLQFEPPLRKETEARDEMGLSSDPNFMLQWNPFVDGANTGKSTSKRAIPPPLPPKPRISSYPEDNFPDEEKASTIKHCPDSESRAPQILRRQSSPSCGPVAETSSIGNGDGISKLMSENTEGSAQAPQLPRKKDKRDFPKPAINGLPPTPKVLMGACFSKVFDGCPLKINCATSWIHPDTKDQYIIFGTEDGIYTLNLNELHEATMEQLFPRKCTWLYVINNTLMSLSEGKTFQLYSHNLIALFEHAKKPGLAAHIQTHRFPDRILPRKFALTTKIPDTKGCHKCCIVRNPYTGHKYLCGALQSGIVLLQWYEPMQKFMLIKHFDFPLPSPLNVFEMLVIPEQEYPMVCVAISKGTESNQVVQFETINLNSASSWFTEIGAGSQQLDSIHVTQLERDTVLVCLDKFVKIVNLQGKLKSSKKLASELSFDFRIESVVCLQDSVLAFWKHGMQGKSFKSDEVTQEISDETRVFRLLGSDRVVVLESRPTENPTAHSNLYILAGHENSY

[5] = biological target: MAP/microtubule affinity-regulating kinase 3 (Homo sapiens) (UniProt P27448); experiment: Binding affinity to wild-type human full length MARK3 (M1 to L729 residues) expressed in bacterial expression system assessed as residual binding level at 1 uM by Kinomescan method relative to control; procedure, shortened: as §1
MAP/microtubule affinity-regulating kinase 3 (Homo sapiens), sequence (P27448 whole entry, looked up, the tested form may be a part): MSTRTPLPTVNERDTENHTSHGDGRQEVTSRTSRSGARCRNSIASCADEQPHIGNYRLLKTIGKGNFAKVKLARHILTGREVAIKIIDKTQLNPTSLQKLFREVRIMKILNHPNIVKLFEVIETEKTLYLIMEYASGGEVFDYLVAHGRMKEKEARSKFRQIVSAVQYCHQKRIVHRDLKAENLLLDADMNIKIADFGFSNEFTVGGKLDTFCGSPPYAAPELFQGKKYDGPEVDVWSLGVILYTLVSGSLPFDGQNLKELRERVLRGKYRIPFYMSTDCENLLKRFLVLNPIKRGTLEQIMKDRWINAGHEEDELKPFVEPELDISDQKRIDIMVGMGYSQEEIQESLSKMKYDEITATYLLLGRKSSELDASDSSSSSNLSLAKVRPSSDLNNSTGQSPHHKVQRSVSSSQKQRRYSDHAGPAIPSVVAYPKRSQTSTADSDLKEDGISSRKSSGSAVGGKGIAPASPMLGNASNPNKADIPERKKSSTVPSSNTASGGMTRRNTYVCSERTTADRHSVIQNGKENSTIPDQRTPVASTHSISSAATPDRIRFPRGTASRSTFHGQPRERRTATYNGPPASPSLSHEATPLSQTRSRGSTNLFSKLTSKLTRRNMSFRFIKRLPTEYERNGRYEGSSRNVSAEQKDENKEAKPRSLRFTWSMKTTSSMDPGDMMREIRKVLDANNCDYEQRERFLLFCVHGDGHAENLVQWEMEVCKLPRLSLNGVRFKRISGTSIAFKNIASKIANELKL

[6] = biological target: Activin receptor type-2B (Homo sapiens) (UniProt Q13705); experiment: Binding affinity to wild-type human ACVR2B (H169 to D504 residues) expressed in bacterial expression system assessed as residual binding level at 1 uM by Kinomescan method relative to control; procedure, shortened: as §1
Activin receptor type-2B (Homo sapiens), sequence (Q13705 whole entry, the tested form may be a part): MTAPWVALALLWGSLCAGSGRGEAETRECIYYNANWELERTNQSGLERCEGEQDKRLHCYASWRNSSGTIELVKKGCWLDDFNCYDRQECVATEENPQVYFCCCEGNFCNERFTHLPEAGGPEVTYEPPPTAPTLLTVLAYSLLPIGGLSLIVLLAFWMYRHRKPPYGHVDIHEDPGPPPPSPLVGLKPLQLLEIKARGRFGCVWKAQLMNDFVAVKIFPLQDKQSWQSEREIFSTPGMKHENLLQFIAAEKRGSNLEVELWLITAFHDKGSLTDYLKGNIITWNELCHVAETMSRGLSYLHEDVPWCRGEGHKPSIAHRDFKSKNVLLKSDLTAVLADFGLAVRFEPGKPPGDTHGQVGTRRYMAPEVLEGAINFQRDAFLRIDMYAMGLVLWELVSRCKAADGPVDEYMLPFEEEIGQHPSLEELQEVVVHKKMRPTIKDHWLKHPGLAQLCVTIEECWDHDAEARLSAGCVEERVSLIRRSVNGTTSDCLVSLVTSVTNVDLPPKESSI

[7] = biological target: Activin receptor type-1B (Homo sapiens) (UniProt P36896); experiment: Binding affinity to wild-type human ACVR1B (S187 to I505 residues) expressed in bacterial expression system assessed as residual binding level at 1 uM by Kinomescan method relative to control
Activin receptor type-1B (Homo sapiens), sequence (P36896 whole entry, the tested form may be a part): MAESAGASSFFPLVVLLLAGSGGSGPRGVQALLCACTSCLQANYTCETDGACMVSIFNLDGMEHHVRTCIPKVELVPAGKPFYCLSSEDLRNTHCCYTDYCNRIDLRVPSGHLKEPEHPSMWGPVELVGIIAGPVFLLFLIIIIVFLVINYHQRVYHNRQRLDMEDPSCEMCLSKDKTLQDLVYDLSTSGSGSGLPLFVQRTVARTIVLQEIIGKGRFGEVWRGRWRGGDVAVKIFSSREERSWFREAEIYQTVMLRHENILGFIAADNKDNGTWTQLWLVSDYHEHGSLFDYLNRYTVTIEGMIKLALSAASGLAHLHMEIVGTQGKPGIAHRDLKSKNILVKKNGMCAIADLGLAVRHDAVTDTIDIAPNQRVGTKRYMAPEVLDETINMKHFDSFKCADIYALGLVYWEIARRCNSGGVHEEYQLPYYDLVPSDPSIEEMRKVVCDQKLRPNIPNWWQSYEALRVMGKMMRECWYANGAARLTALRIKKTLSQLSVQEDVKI
Procedure, shortened: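 Single-concentration (1 μM) competition-binding screen run by KINOMEscan against a panel of 468 purified kinases and mutants. The read-out is the relative binding activity of the test compound to each kinase.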

[8] = biological target: Serine/threonine-protein kinase PAK 1 (Homo sapiens) (UniProt Q13153); experiment: Binding affinity to wild-type human partial length PAK1 (S149 to H545 residues) expressed in bacterial expression system assessed as residual binding level at 1 uM by Kinomescan method relative to control
[9] = biological target: Myosin-IIIa (Homo sapiens) (UniProt Q8NEV4); experiment: Binding affinity to wild-type human partial length MYO3A (M1 to K338 residues) expressed in bacterial expression system assessed as residual binding level at 1 uM by Kinomescan method relative to control
Myosin-IIIa (Homo sapiens), sequence (Q8NEV4 whole entry, the tested form may be a part): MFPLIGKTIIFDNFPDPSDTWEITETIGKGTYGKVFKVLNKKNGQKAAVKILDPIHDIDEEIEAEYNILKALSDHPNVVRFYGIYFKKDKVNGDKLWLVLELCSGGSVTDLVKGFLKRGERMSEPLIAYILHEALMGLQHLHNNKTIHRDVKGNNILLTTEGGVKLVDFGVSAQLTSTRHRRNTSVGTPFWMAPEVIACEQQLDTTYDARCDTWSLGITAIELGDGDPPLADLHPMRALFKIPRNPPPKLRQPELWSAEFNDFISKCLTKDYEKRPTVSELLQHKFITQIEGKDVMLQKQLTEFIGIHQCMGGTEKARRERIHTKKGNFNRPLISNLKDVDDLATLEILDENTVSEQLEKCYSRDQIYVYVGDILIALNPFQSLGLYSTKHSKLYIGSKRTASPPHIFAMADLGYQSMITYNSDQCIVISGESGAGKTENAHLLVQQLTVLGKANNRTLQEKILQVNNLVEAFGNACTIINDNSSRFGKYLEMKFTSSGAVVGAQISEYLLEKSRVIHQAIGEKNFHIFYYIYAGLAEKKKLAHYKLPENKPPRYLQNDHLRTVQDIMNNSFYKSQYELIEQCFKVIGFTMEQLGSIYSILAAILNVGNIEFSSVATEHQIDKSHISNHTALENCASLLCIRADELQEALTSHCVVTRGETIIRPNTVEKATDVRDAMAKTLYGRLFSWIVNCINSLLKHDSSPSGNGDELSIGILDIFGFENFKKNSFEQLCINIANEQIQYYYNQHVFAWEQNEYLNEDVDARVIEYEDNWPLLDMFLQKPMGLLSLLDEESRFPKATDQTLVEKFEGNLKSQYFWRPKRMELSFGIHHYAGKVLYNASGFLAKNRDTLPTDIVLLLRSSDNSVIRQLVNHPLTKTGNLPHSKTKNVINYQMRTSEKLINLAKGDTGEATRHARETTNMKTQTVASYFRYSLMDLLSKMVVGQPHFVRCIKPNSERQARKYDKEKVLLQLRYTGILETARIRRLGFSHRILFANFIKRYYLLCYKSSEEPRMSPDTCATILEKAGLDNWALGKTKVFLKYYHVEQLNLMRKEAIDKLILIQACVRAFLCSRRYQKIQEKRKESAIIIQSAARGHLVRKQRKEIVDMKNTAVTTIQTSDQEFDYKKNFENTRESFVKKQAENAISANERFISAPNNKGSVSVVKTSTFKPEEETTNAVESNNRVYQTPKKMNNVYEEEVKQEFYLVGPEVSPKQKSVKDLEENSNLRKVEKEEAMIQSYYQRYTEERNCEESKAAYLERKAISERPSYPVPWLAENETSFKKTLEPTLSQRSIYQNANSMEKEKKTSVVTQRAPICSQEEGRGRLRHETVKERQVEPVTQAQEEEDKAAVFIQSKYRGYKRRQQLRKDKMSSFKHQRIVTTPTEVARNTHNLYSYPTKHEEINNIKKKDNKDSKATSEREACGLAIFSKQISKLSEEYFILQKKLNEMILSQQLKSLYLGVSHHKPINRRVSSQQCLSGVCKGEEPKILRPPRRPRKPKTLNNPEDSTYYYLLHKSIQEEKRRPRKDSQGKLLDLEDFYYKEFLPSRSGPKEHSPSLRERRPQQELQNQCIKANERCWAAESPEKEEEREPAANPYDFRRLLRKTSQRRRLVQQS
Procedure, shortened: (§3)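 Kinome-wide competition binding screen against a panel of 468 purified kinases/mutants, with the test compound at a single concentration of 1 μM. Read-out is the relative binding activity of each kinase in the presence of compound.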

[10] = biological target: Discoidin domain-containing receptor 2 (Homo sapiens) (UniProt Q16832); experiment: Binding affinity to wild-type human partial length DDR2 (V555 to E855 residues) expressed in mammalian expression system assessed as residual binding level at 1 uM by Kinomescan method relative to control; procedure, shortened: as §3
Discoidin domain-containing receptor 2 (Homo sapiens), sequence (Q16832 whole entry, the tested form may be a part): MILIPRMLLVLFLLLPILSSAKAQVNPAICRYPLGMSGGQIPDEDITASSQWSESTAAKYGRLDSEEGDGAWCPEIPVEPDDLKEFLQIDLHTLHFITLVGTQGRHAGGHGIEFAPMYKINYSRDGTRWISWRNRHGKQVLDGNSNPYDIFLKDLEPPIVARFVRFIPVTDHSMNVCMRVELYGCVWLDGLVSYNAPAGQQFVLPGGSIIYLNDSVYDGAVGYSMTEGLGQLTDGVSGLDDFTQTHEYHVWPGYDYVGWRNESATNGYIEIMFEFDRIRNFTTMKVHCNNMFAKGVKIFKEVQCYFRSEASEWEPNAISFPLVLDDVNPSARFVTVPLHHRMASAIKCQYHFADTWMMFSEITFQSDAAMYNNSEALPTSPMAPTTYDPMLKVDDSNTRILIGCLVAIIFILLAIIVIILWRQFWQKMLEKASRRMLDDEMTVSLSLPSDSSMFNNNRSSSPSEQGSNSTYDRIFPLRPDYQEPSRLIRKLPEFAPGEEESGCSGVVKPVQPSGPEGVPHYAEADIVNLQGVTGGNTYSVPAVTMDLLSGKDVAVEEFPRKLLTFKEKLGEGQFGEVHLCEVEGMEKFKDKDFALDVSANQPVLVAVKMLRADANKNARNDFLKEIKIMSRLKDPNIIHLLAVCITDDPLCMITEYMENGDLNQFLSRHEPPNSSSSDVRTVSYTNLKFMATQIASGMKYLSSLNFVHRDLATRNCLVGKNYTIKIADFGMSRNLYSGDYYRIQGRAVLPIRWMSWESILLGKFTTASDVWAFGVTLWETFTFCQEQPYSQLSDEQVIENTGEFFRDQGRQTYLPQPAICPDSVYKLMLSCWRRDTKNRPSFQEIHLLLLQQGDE

[11] = test system: Receptor-type tyrosine-protein kinase FLT3 (Homo sapiens), P36888 [D835H]; experiment: Binding affinity to human partial length FLT3 D835H mutant (V592 to Y969 residues) expressed in bacterial expression system assessed as residual binding level at 1 uM by Kinomescan method relative to control
Procedure, shortened: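 Kinome-wide single-concentration binding screen (KINOMEscan) at 1 μM against a panel of 468 purified kinases and mutants. Read-out is relative binding of each kinase compared with control. Selectivity across the panel was summarised as an S(10) score.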

[12] = biological target: Proto-oncogene tyrosine-protein kinase ROS (Homo sapiens) (UniProt P08922); experiment: Binding affinity to wild-type human partial length ROS1 (A1921 to N2240 residues) expressed in bacterial expression system assessed as residual binding level at 1 uM by Kinomescan method relative to control
[13] = biological target: Serine/threonine-protein kinase VRK2 (Homo sapiens) (UniProt Q86Y07); experiment: Binding affinity to wild-type human partial length VRK2 (M1 to T336 residues) expressed in mammalian expression system assessed as residual binding level at 1 uM by Kinomescan method relative to control
Homo sapiens = species on record: Homo sapiens; experiment: Selectivity index, ratio of GI50 for TEL-fused PDGFRbeta (unknown origin) expressed in mouse BA/F3 cells to GI50 for TEL-fused PDGFRalpha (unknown origin) expressed in mouse BA/F3 cells; format: cell-based
Procedure, shortened: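 Parental BaF3 or IL-3-independent TEL-kinase BaF3 lines, made by retroviral infection and puromycin selection, grown in RPMI 1640 with 10% FBS. Cells seeded at 1–3 × 10^4 cells/mL with serial compound concentrations for 72 h. Viability read by CellTiter-Glo luminescence or CCK-8 absorbance at 450/655 nm and normalised to DMSO. GI50 obtained by triplicate testing with linear regression. Selectivity is the ratio of the two GI50 values.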

[14] = biological target: Mitogen-activated protein kinase 9 (Homo sapiens) (UniProt P45984); experiment: Binding affinity to wild-type human full length JNK2 (M1 to Q382 residues) expressed in mammalian expression system assessed as residual binding level at 1 uM by Kinomescan method relative to control; procedure, shortened: as §1
[15] = biological target: Dual specificity mitogen-activated protein kinase kinase 5 (Homo sapiens) (UniProt Q13163); experiment: Binding affinity to wild-type human partial length MEK5 (L98 to P448 residues) expressed in mammalian expression system assessed as residual binding level at 1 uM by Kinomescan method relative to control
[16] = biological target: Dual specificity mitogen-activated protein kinase kinase 4 (Homo sapiens) (UniProt P45985); experiment: Binding affinity to wild-type human partial length MEK4 (S84 to D399 residues) expressed in mammalian expression system assessed as residual binding level at 1 uM by Kinomescan method relative to control
[17] = biological target: Platelet-derived growth factor receptor alpha (Homo sapiens, UniProt P16234); experiment: Inhibition of PDGFRalpha in human EOL-1 cells assessed as decrease in ERK phosphorylation at T202/Y204 residues after 2 hrs in presence of PDGF-AA by Western blot analysis; format: cell-based
[18] = biological target: SRSF protein kinase 2 (Homo sapiens) (UniProt P78362); experiment: Binding affinity to wild-type human full length SRPK2 (M1 to S686 residues) expressed in bacterial expression system assessed as residual binding level at 1 uM by Kinomescan method relative to control; procedure, shortened: as §2

Structure (SMILES): Cc1ccc(NC(=O)c2ccc(CN(CCN(C)C)C(=O)c3cccnc3)cc2)cc1Nc1nccc(-c2cccnc2)n1
- Activity [1]: 83%
- Activity [2]: 98%
- Activity [3]: 100%
- GI50 (NCI-H1703): 5.37 µM
- Activity [4]: 97%
- Activity [5]: 80%
- Activity [6]: 89%
- Activity [7]: 100%
- Activity [8]: 95%
- Activity [9]: 92%
- Activity [10]: 33%
- Activity [11]: 100%
- Activity [12]: 99%
- Activity [13]: 100%
- RatioGI50 (Homo sapiens): 85
- Activity [14]: 91%
- Activity [15]: 100%
- Activity [16]: 100%
- inhibition [17]: Dose-dependent effect
- Activity [18]: 86%
